Consider 2 substances from publication PMC4956517 (Experimental hematology, 2016).

One data set concerns EPOR (UT7epo cells). Kind of data set: Western blotting of EPOR forms in UT7epo cells. It is filed as cell-based, human. As to conditions: versus rHu-EPO. The procedure, abridged:
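UT7epo cells were cultured in test compound or rHu-EPO at varied, biologically matched doses. For extended time-courses, medium plus ligand was replaced daily. Western blots over the time-course were probed with rabbit monoclonal anti-hEPOR IC-c1.1, with anti-GAPDH as loading control.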
On the technique in general: Immunoblotting shows a protein as a band on a membrane.

The test system of a further data set is EPOR transcript. Kind of data set: Quantitative RT-PCR of EPOR transcript levels. It is filed as cell-based, human. The conditions noted are these: peginesatide vs rHu-EPO; data not shown.
The subject of data set [1] is endogenous cell surface EPOR (UT7epo cells). The experiment in a line: Flow cytometry of endogenous cell surface EPOR in UT7epo cells. Format: cell-based, human. The conditions noted are these: versus rHu-EPO at matched doses (1.5U/mL vs 2.1 nM, 2.0 U/mL vs 2.8nM); days 4 and 8; antibody EC-c38.5; median and mean fluorescence intensities, clear statistical significance; n=3. Background: A flow cytometer gives signals particle by particle.

The conditions of data set [2]: cited from earlier work.
In data set [3] the target is T1, hEPOR-Fc construct (EPOR extracellular domain-IgFc) (Homo sapiens, UniProt P19235).
T1 sequence (P19235 25-250 limits assumed): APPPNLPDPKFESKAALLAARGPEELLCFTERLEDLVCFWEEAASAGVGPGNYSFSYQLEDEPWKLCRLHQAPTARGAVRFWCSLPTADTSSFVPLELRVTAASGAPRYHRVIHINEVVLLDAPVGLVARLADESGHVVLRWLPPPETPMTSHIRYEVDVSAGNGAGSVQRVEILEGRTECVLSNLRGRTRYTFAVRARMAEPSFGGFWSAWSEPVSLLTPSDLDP
Kind of data set: Surface plasmon resonance. It is filed as binding. As to conditions: Biacore. In general terms: In SPR one partner is held on a chip, and binding of the other changes the refractive index at the surface.

“Also recorded” adds a separate entry of the source.

In the case of peginesatide, the “processing of the EPOR to lower molecular weight forms” value in the data set with EPOR (UT7epo cells) (peginesatide as the EPOR ligand) is on record as “observed trends towards apparent lessened processing of the EPOR to lower molecular weight forms”. For the same substance, in the data set with EPOR (UT7epo cells) (time-course, antibody IC-c1.1), the “levels of full-length EPOR-68K receptor forms” value was “elevated levels of full-length EPOR-68K receptor forms” and the “levels of lower molecular weight EPOR-36K form” value is on record as “no such increases were observed”. Also, in the data set with EPOR transcript, the EPOR transcript levels result is given as “no differential effects”. The “cell surface EPOR levels” value in data set [1] is listed as “notably elevated cell surface EPOR levels”. The allergenic side-effects result in data set [2] (first-time recipients, ref Bennett, et al 2014) is recorded as “can also somehow stimulate allergenic reactivity; also recorded: allergenic side-effects in certain first-time recipients”. The anaphylactic reactions entry in data set [2] (ref Bennett, et al 2014) is recorded as “rare fatal anaphylaxis; also recorded: severe anaphylactic reactions infrequently experienced”. Besides, in data set [3] (ECD-EPOR-Fc immobilized at 675 RU and 225 RU), the “stability of binding to the EPOR” value is recorded as “uniquely highly stable binding to the EPOR”. Also, the “EPOR residence time, ratio to that of rHu-EPO” value in data set [3] (estimated, greater than that of rHu-EPO, immobilized ECD-EPOR-Fc) is on record as 17.1 fold.
In the case of “rHu-TPO: Thrombopoietin (TPO); effective in stimulating megakaryocyte and platelet production”, the TPO-reactive antibody formation result in data set [2] (clinical trials, ref Basser 2002) was “induce TPO- reactive antibody formation”.
